ABCG2 inh: human ABCG2 inhibition, ABCB1 as counter-screen; IgMXP3 cells, JC-1 efflux, flow cytometry; inhibition, % at 6.6 µM; 0.1% of 190,000 active; AID 1325;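 active = inhibition above 80%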;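 also: 0% = DMSO and 100% = nicardipine control wells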
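test system = two drug-resistant human cell lines, ABCG2 and ABCB1 | amount = 3 million cells/mL final, two lines in 1:1 ratio | reagent = JC-1 transporter substrate | doses = one concentration, 6.6 µM final | incubation = 10 min at 25 °C | signal = flow cytometric JC-1 green MFI at 530 nm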
PKD1 kinase inh: PKD1 (human) kinase inhibition; Q15139; PKD1 kinase fluorescence polarization assay; inhibition, % (no concentration beside the values); 0.056% of 200,000 active; in the data active = inhibition above about 50%
bCat nuc transl: modulators of beta-catenin nuclear translocation | 0.3% of 190,000 active | HeLa beta-catenin nuclear translocation, immunofluorescence imaging | nuclear translocation activity, % at 5 µM;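 active = nuclear translocation activity above 50% at 5 µM, with a well cell count of 50 or more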;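 also: per-cell ratio of nuclear to cytoplasmic median beta-catenin stain intensity; plate controls were DMSO negative control for no effect and GSK-3 inhibitor IX positive control for full effect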
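test system = HeLa cells, endogenous beta-catenin | dosing = single 5 µM dose plus 0.02–20 µM confirmation series | times = compound treatment 24 h, 37°C, 5% CO2 | technique = beta-catenin immunofluorescence imaging with DAPI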
MT stabilizer: microtubule stabilization, imaging screen; HeLa tubulin immunostaining HCS, 24 h; share of cells brighter than vehicle mean+2SD; % tubulin-high responders, % at 10 µM; 0.83% of 200,000 active;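 active = plate Z-score above 3 for both tubulin-high and condensed-nucleus cell shares, with cell loss under 80%, at 10 µM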;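 also: anti alpha tubulin signal scored within the nucleus-defined area of each cell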
ABCB1 block: blocks JC-1 efflux by human ABCB1 transporter; P08183; CCRF-Adr cells, flow cytometry; inhibition, % at 6.6 µM; 0.067% of 190,000 active; AID 1326; in the data active = inhibition above about 40%;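 also: 0% = vehicle and 100% = reference inhibitor; higher value means more JC-1 retained so stronger ABCB1 efflux block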
An asterisk follows results filed as active; nt = no result shown. This is a sample that favours compounds with a hit; in the whole collection about 1% have one here.

SMILES | ABCG2 inh | PKD1 kinase inh | bCat nuc transl | MT stabilizer | ABCB1 block
C=C1C(C(=O)Nc2ccccc2)C1C(=O)Nc1ccccc1 (configuration not stated) | nt | nt | 0 | nt | nt
COC(=O)C1C(=O)c2c([nH]c(C(=O)OC3CCCC3)c2C)CC1C (configuration not stated) | 4 | -6 | -4 | 1 | 1
COc1ccc(-c2nc3ccccc3n2Cc2ccccc2)cc1 | 3 | -3 | nt | 1 | 1
COc1cc2nc(SCc3c(C)noc3C)n(CCC3=CCCCC3)c(=O)c2cc1OC | 7 | -4 | -1 | 38* | 10
CC(C)c1cc(NCC2CCCO2)n2c(nc3ccccc32)c1C#N (configuration not stated) | 5 | 0 | 0 | 1 | 5
Cc1ccnc(SCC(=O)Nc2c(C)n(C)n(-c3ccccc3)c2=O)n1 | 1 | -2 | nt | 1 | 0
N=C1C(c2nc3ccccc3s2)=C(O)CN1c1ccccc1 | 5 | -1 | 0 | 28* | 0
O=C(c1ccccc1-c1ccccc1)N1CCN(c2ccccn2)CC1 | 2 | -3 | 66* | 43* | 2
COc1ccc(C2C3=C(Nc4ncnn42)c2ccccc2CCC3)cc1 (configuration not stated) | 1 | 1 | 0 | 7 | 0
O=C(c1ccc(Cl)c(S(=O)(=O)NCc2ccco2)c1)N1CCN(c2ccccc2F)CC1 | 28 | -1 | nt | 41* | 3
Cc1cccc(N2CCN(C(=S)c3ccc(-c4ccccc4[N+](=O)[O-])o3)CC2)c1 | 15 | -2 | 1 | 23* | 0
O=C1CC(c2cc([N+](=O)[O-])ccc2Cl)c2c(ccc3ccccc23)N1 (configuration not stated) | 1 | 1 | -3 | 5 | 0
CCOc1ccc(C2=Nn3c(nnc3-c3ccc(OC)cc3)SC2)cc1 | 13 | 5 | 106* | 40* | 0
COc1ccccc1-c1nnc2sc(-c3cc4ccccc4o3)nn12 | 0 | 13 | 94* | 44 | 0
O=C(NCCSCc1c(F)cccc1Cl)c1ccc(CN2CCOCC2)cc1 | 7 | 1 | -1 | 3 | nt
Cc1ccc(Cl)cc1N1CCN(C(=O)c2cn(C)c(=O)c3c2c2ccccc2n3C)CC1 | 4 | 5 | 139* | 16 | 2
CCc1ccc(/C=N/NC(=O)c2cc(C3CC3)nc3ccccc23)s1 | 54 | -7 | nt | 41* | 1
O=[N+]([O-])c1cc2c(c(CSc3nnnn3-c3ccc(O)cc3)c1)OCOC2 | 17 | -11 | 0 | 3 | 2
CC(=O)c1cccc(NC(=O)C2CCN(C(=O)c3ccc([N+](=O)[O-])cc3)CC2)c1 | 4 | -5 | 6 | 8 | 1
COc1ccc(/C=N/NC(=O)c2cccc(O)c2)cc1Cn1nc(C)c([N+](=O)[O-])c1C | 13 | 1 | 0 | 19* | 1
C=CCOC(=O)c1[nH]c2c(c1C)C(=O)CC(c1ccco1)C2 (configuration not stated) | 2 | 2 | 89* | 11 | 0
O=C(/C=C/c1cccs1)Nc1ccc(Br)cn1 | 1 | 4 | 166* | 7 | 0
CCOC(=O)/C(C#N)=C/C1=C(N2CCOCC2)CC(C)(C)OC1 | nt | nt | -1 | nt | nt
Cc1cc(NC(=O)c2cc(-c3ccncc3)nc3c(C)cccc23)no1 | 3 | -1 | nt | 37* | 2
COC(=O)C1=C(C)NC2=C(C(=O)CCC2)C1c1ccsc1 (configuration not stated) | 0 | -3 | -3 | 2 | 0
SMILES | ABCG2 inh | PKD1 kinase inh | bCat nuc transl | MT stabilizer | ABCB1 block
COc1cc(/C=N\NC(=O)C2COc3ccccc3O2)cc(OC)c1O (configuration not stated) | nt | nt | 0 | nt | nt
CCCOC(=O)C1=C(C)NC2=C(C(=O)CCC2)C1c1cccs1 (configuration not stated) | 37 | 4 | -3 | 6 | 0
Cc1ccc(CCC(=O)Nc2ncc(Cc3cccc(Cl)c3Cl)s2)o1 | 0 | 0 | 100* | 7 | 0
CCOC(=O)C1=C(N)n2c(s/c(=C\c3ccco3)c2=O)=C(C(=O)OC(C)C)C1c1ccco1 (configuration not stated) | 4 | -3 | 2 | 5 | 1
COC(=O)Nc1ccc(S(=O)(=O)N2c3ccccc3CCC2C)cc1 (configuration not stated) | 9 | -6 | 8 | 19* | 0
O=C(C1c2ccccc2Oc2ccccc21)N1CCN(c2ccc(Cl)cc2)CC1 | 2 | 2 | nt | 33* | 1
Cc1oc(CN2CCOCC2)cc1C(=O)O | 1 | 6 | 1 | 5 | 0
N#Cc1c(N)c(C#N)c(-c2ccc3c(c2)OCO3)c2c1CCCC2 | 5 | nt | -4 | nt | 0
CCc1nnc(NC(=O)CCc2ccc(C)o2)s1 | 6 | 1 | nt | 2 | 0
Cc1ccc(C(=O)c2cc([N+](=O)[O-])ccc2N2CCCCC2)c(C)c1 | -3 | -6 | 59* | 6 | 0
Brc1ccc2c(c1)C(c1ccc(N3CCOCC3)cc1)=NNC(c1cccs1)=N2 | 3 | -7 | -1 | 1 | 0
COc1cc2c(cc1OC)CN(C(=O)/C=C/c1cccs1)CC2 | nt | nt | 120* | nt | nt
CC(C)(C)n1ncc2c(=O)n(CC(=O)NCc3ccc(F)cc3)cnc21 | 5 | -7 | 0 | 47* | 1
COc1ccccc1-c1nn2c(C(F)(F)F)nnc2s1 | 16 | -9 | -3 | 14* | 2
COc1ccc(-c2nc3ccc(N4CCCC4)cc3c(=O)[nH]2)cc1OC | 30 | 5 | -1 | 15* | 3
CN(C)S(=O)(=O)c1cccc(NC(=O)CSc2nc3c(cc2C#N)C(=O)CC(C)(C)C3)c1 | 18 | 2 | 6 | 24* | 1
CC(C)CCN1NC2(CCCC(C)C2)NC1=S (configuration not stated) | nt | nt | -1 | nt | nt
CCOC(=O)c1c(C)c(C(=O)Nc2cc(F)ccc2F)c(C)n1C | 20 | -13 | 38 | 13* | 1
COc1ccc(C(=O)N2CCCC(CCC(=O)NCc3ccc(F)c(F)c3)C2)o1 (configuration not stated) | 56 | -6 | 0 | 2 | 4
COc1ccc(-c2n(Cc3ccccc3)c3ccccc3[n+]2Cc2ccccc2)cc1 | 0 | -6 | 0 | 11* | -1
N#CC1=C(Nc2ccccc2)SC=C(c2ccc(F)cc2)N=C1N1CCOCC1 | 6 | 3 | -3 | 6 | 1
COc1ccc(S(=O)(=O)NC(C)C(=O)O)cc1 (configuration not stated) | 6 | -1 | nt | 3 | 1
Cc1ccc(NC(=O)Cn2nnc(-c3ccccc3NC(=O)c3cccs3)n2)cc1 | 4 | -4 | 58* | 21* | 1
CCc1cc(=O)oc2cc3occ(C)c3cc12 | 4 | -16 | 2 | 3 | 0

Screening results deposited in PubChem by several laboratories.
